Measurements: ChEMBL document CHEMBL3244322, “5-O-Alkylated derivatives of 5-hydroxy-2'-deoxyuridine as potential antiviral agents. Anti-herpes activity of 5-propynyloxy-2'-deoxyuridine” (J Med Chem, 1978)
Values after ≈ are worked out from the molar mass of the structure shown. Active and inactive are the calls of the source. The calls are words filed in the database; no cut-off is given here.

Assays:
Human alphaherpesvirus 1 [1] = assay: Antiviral activity against Herpes simplex virus 1 KOS infected in primary rabbit kidney cells assessed as inhibition of virus-induced cytopathogenicity; assay type: functional; conditions: Human alphaherpesvirus 1, KOS
Human alphaherpesvirus 1 [2] = assay: Antiviral activity against Herpes simplex virus 1 KOS infected in human skin fibroblasts primed with interferon and superinduced with cyclohexamide and actinomycin D assessed as inhibition of virus-induced cytopathogenicity; assay type: functional; conditions: Human alphaherpesvirus 1, KOS
[3] = tested on: Vesicular stomatitis virus; assay: Antiviral activity against Vesicular stomatitis virus infected in primary rabbit kidney cells assessed as inhibition of virus-induced cytopathogenicity; assay type: functional, organism-based
[4] = tested on: Vesicular stomatitis virus; assay: Antiviral activity against Vesicular stomatitis virus infected in human skin fibroblasts primed with interferon and superinduced with cyclohexamide and actinomycin D assessed as inhibition of virus-induced cytopathogenicity; assay type: functional, organism-based
[5] = Cytotoxicity against mouse L cells assessed as suppression of replication at 10^-3 M; assay type: cell-based; conditions: l929, 1000 µM
[6] = Ratio of I50 for DNA synthesis in primary rabbit kidney cells by [3H]-dT incorporation assay to MIC50 for Herpes simplex virus 1 KOS
How it was run: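 DNA synthesis in uninfected PRK cells measured by [3H]-dT incorporation. The concentration giving 50% reduction is set against the concentration giving 50% reduction in herpes virus cytopathogenicity.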

[7] = Cytotoxicity against mouse L cells assessed as suppression of replication; assay type: cell-based; conditions: l929

SMILES	MIC (Human alphaherpesvirus 1 [1])	MIC (Human alphaherpesvirus 1 [2])	inhibition [3]	inhibition [4]	Activity [5]	Ratio [6]	Activity [7]
C=CCOc1cn([C@@H]2O[C@H](CO)[C@@H](O)[C@H]2O)c(=O)[nH]c1=O	> 600 µM	> 600 µM	inactive	inactive	–	–	–
C#CCOc1cn([C@H]2C[C@H](O)[C@@H](CO)O2)c(=O)[nH]c1=O	2.6 µM (≈ 0.734 µg/mL)	3.5 µM (≈ 0.988 µg/mL)	inactive	inactive	Non-toxic	150	–
NC(=O)COc1cn([C@H]2C[C@H](O)[C@@H](CO)O2)c(=O)[nH]c1=O	140 µM (≈ 42.2 µg/mL)	260 µM (≈ 78.3 µg/mL)	inactive	inactive	–	–	–
O=c1[nH]c(=O)n([C@@H]2O[C@H](CO)[C@@H](O)[C@H]2O)cc1OCc1ccccc1	> 600 µM	> 600 µM	inactive	inactive	–	–	–
O=c1[nH]c(=O)n([C@H]2C[C@H](O)[C@@H](CO)O2)cc1OCc1ccccc1	> 120 µM	> 450 µM	inactive	inactive	–	–	–
C=CCOc1cn([C@H]2C[C@H](O)[C@@H](CO)O2)c(=O)[nH]c1=O	14 µM (≈ 3.98 µg/mL)	140 µM (≈ 39.8 µg/mL)	inactive	inactive	–	–	–
O=c1[nH]c(=O)n([C@@H]2O[C@H](CO)[C@@H](O)[C@H]2O)cc1OCc1ccc([N+](=O)[O-])cc1	> 600 µM	> 600 µM	inactive	inactive	–	–	–
NC(=O)COc1cn([C@@H]2O[C@H](CO)[C@@H](O)[C@H]2O)c(=O)[nH]c1=O	> 600 µM	> 600 µM	inactive	inactive	–	–	–
Cc1ccc(COc2cn([C@@H]3O[C@H](CO)[C@@H](O)[C@H]3O)c(=O)[nH]c2=O)cc1	> 600 µM	> 600 µM	inactive	inactive	–	–	–
O=C(O)COc1cn([C@H]2C[C@H](O)[C@@H](CO)O2)c(=O)[nH]c1=O	> 600 µM	–	inactive	inactive	–	–	–
O=c1[nH]c(=O)n([C@H]2C[C@H](O)[C@@H](CO)O2)cc1O	16 µM (≈ 3.91 µg/mL)	3.5 µM (≈ 0.855 µg/mL)	–	–	–	–	–
O=c1[nH]c(=O)n([C@H]2C[C@H](O)[C@@H](CO)O2)cc1I [IDOXURIDINE]	1.4 µM (≈ 0.496 µg/mL)	0.35 µM (≈ 0.124 µg/mL)	–	–	–	–	Toxic
Nc1ncnc2c1ncn2[C@@H]1O[C@H](CO)[C@@H](O)[C@@H]1O [VIDARABINE]	14 µM (≈ 3.74 µg/mL)	3.5 µM (≈ 0.935 µg/mL)	–	–	–	–	–
O=c1[nH]c(=O)n([C@H]2C[C@H](O)[C@@H](CO)O2)cc1OCc1ccc([N+](=O)[O-])cc1	> 260 µM	> 520 µM	inactive	inactive	–	–	–
